Measured values: ChEMBL document CHEMBL1833825, “3-Aryl-2-[1H-benzotriazol-1-yl]acrylonitriles: a novel class of potent tubulin inhibitors” (Eur J Med Chem, 2011)
pIC50: −log10 of the molar value. Activity calls are given as the source filed them. The calls are words filed in the database; no cut-off is given here.

Experiments:
[1] = Cytotoxicity against human MT4 cells infected with HTLV-1 after 96 hrs by MTT assay; assay type: cell-based
Outline: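 Mock-infected MT-4 cells (CD4+ T-cells carrying integrated HTLV-1 genome) were seeded at 1×10^5 cells/mL in RPMI-1640 with 10% FCS and penicillin/streptomycin. They were given serial compound dilutions for 96 h at 37 °C, 5% CO2, and viability was read by MTT. The value is the concentration reducing viability by 50%. Mean of two experiments; duplicate variation <15%.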

HepG2 = assay: Antiproliferative activity against human HepG2 cells after 96 hrs by MTT assay; assay type: functional; settings: HepG2, 96 h
Outline: (§1)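 Solid-tumor lines (SK-MEL-28, MCF-7, SK-MES-1, HepG-2, DU-145) were seeded at 1×10^5 cells/mL in their specific media with 10% FCS plus antibiotics. Serial dilutions of compounds (100 mM DMSO stocks diluted in medium) were applied for 96 h at 37 °C, 5% CO2, with MTT readout. 50% proliferation-inhibition concentration; untreated controls underwent ≥3 multiplication rounds; mean of two experiments, duplicate variation <15%.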

DU-145 = assay: Antiproliferative activity against human DU145 cells after 96 hrs by MTT assay; assay type: functional; settings: DU-145, 96 h, read-out: CC50; outline: as §1
SK-MES-1 = assay: Antiproliferative activity against human SKMES1 cells after 96 hrs by MTT assay; assay type: functional; settings: SK-MES-1, 96 h; outline: as §1
[2] = Displacement of [3H]colchicine from biotin-labeled tubulin after 2 hrs by competitive scintillation proximity assay
Outline: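 Scintillation proximity format: biotinylated tubulin, reconstituted per manufacturer, was incubated with [3H]colchicine and diluted compound in binding buffer at 37 °C for 2 h. Streptavidin-coated yttrium SPA beads were then added and bound radioactivity counted. IC50 came from nonlinear regression.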

CCRF-CEM = assay: Antiproliferative activity against human CCRF-CEM cells after 96 hrs by MTT assay; assay type: functional; settings: read-out: CC50
Outline: (§2)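 Hematological lines (CCRF-CEM, CCRF-SB, WIL-2NS) were seeded exponentially growing at 1×10^5 cells/mL in RPMI-1640 with 10% FCS, penicillin G and streptomycin. They were exposed to serial dilutions (from 100 mM DMSO stocks) for 96 h at 37 °C, 5% CO2, then read by MTT. The value is the concentration giving 50% proliferation reduction, with controls allowed ≥3 rounds of multiplication. Mean of two experiments; duplicate variation <15%.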

K562 [3] = assay: Cell cycle arrest in human K562 cells assessed as accumulation at S phase at total growth inhibitory compound concentration 24 hrs using propidium iodide staining by FACS analysis (reference value: 47%); assay type: functional; parameters: scale not given: the % may be the effect or the level left
K562 [4] = assay: Cell cycle arrest in human K562 cells assessed as accumulation at G0/G1 phase at total growth inhibitory compound concentration 24 hrs using propidium iodide staining by FACS analysis (reference value: 35%); assay type: functional; parameters: scale not given: the % may be the effect or the level left
MCF7 = assay: Antiproliferative activity against human MCF7 cells after 96 hrs by MTT assay; assay type: functional; settings: MCF7, 96 h; outline: as §1
WIL2-NS = assay: Antiproliferative activity against human WIL2-NS cells after 96 hrs by MTT assay; assay type: functional; outline: as §2
[5] = Displacement of [3H]paclitaxel from biotin-labeled tubulin after 2 hrs by competitive scintillation proximity assay
K562 [6] = assay: Cell cycle arrest in human K562 cells assessed as accumulation at G2/M phase at total growth inhibitory compound concentration 24 hrs using propidium iodide staining by FACS analysis (reference value: 18%); assay type: functional; parameters: scale not given: the % may be the effect or the level left
SK-MEL-28 = assay: Antiproliferative activity against human SK-MEL-28 cells after 96 hrs by MTT assay; assay type: functional; settings: SK-MEL-28, 96 h; outline: as §1
CCRF-SB = assay: Antiproliferative activity against human CCRF-SB cells after 96 hrs by MTT assay; assay type: functional; outline: as §2

SMILES: N#C/C(=C\c1ccc(C(=O)O)cc1)n1nc2ccccc2n1
- CC50 at 96 h [1]: 16000 nM

SMILES: COc1cc(/C=C(\C#N)n2nnc3ccccc32)cc(OC)c1OC
- CC50 at 96 h [1]: 2500 nM

SMILES: N#C/C(=C\c1ccc2c(c1)OCO2)n1nnc2ccccc21
- CC50 (HepG2): 3100 nM
- IC50 (50% proliferation-inhibition concentration) (DU-145): 3400 nM
- CC50 (SK-MES-1): 3300 nM
- pIC50 [2]: 6.07
- IC50 (50% antiproliferative concentration) (CCRF-CEM): 900 nM
- CC50 at 96 h [1]: 100 nM
- Activity (K562 [3]): 22.67%
- Activity (K562 [4]): 10.9%
- CC50 (MCF7): 1300 nM
- CC50 (WIL2-NS): 600 nM
- inhibition [5]: inactive
- Activity (K562 [6]): 66.34%
- CC50 (SK-MEL-28): 3300 nM
- CC50 (CCRF-SB): 600 nM

SMILES: COc1ccc(/C=C(\C#N)n2nnc3ccccc32)cc1
- CC50 (HepG2): 800 nM
- IC50 (50% proliferation-inhibition concentration) (DU-145): 600 nM
- CC50 (SK-MES-1): 600 nM
- IC50 (50% antiproliferative concentration) (CCRF-CEM): 200 nM
- CC50 at 96 h [1]: 50 nM
- Activity (K562 [3]): 24%
- Activity (K562 [4]): 5.5%
- CC50 (MCF7): 100 nM
- CC50 (WIL2-NS): 100 nM
- Activity (K562 [6]): 70.5%
- CC50 (SK-MEL-28): 200 nM
- CC50 (CCRF-SB): 90 nM

SMILES: N#C/C(=C\c1ccccc1[N+](=O)[O-])n1nnc2ccccc21
- CC50 at 96 h [1]: 31000 nM

SMILES: N#C/C(=C\c1cccc([N+](=O)[O-])c1)n1nnc2ccccc21
- CC50 at 96 h [1]: 400 nM

SMILES: Cc1cc2nnn(/C(C#N)=C/c3ccc(Cl)cc3)c2cc1C
- CC50 at 96 h [1]: 24000 nM

SMILES: N#C/C(=C\c1ccc(Br)cc1)n1nnc2cc(Cl)c(Cl)cc21
- CC50 (HepG2): 12000 nM
- IC50 (50% proliferation-inhibition concentration) (DU-145): 7000 nM
- CC50 (SK-MES-1): 10000 nM
- IC50 (50% antiproliferative concentration) (CCRF-CEM): 5300 nM
- CC50 at 96 h [1]: 5400 nM
- CC50 (MCF7): 8400 nM
- CC50 (WIL2-NS): 18000 nM
- CC50 (SK-MEL-28): 10000 nM
- CC50 (CCRF-SB): 12000 nM

SMILES: N#C/C(=C\c1ccc2c(c1)OCO2)n1nnc2ccc(C(F)(F)F)cc21
- CC50 at 96 h [1]: 52000 nM

SMILES: Cc1ccc(/C=C(\C#N)n2nnc3ccccc32)cc1
- CC50 (HepG2): 2200 nM
- IC50 (50% proliferation-inhibition concentration) (DU-145): 500 nM
- CC50 (SK-MES-1): 1700 nM
- IC50 (50% antiproliferative concentration) (CCRF-CEM): 200 nM
- CC50 at 96 h [1]: 500 nM
- CC50 (MCF7): 700 nM
- CC50 (WIL2-NS): 200 nM
- CC50 (SK-MEL-28): 300 nM
- CC50 (CCRF-SB): 70 nM

SMILES: N#C/C(=C\c1ccc(Cl)cc1)n1nc2ccccc2n1
- CC50 at 96 h [1]: 16000 nM

SMILES: COc1ccc(/C=C(\C#N)n2nnc3ccccc32)cc1OC
- CC50 at 96 h [1]: 7500 nM

SMILES: N#C/C(=C\c1ccc(F)cc1)n1nc2ccccc2n1
- CC50 at 96 h [1]: 32000 nM

SMILES: N#C/C(=C\c1cccc([N+](=O)[O-])c1)n1nnc2cc(C(F)(F)F)ccc21
- CC50 at 96 h [1]: 700 nM

SMILES: Cc1ccc(/C=C(\C#N)n2nc3ccccc3n2)cc1
- CC50 at 96 h [1]: 20000 nM

SMILES: Cc1cc2nnn(/C(C#N)=C/c3ccc4c(c3)OCO4)c2cc1C
- CC50 at 96 h [1]: 1300 nM

SMILES: N#C/C(=C\c1ccc(Cl)cc1Cl)n1nnc2ccccc21
- CC50 at 96 h [1]: 6000 nM

SMILES: COc1ccccc1/C=C(\C#N)n1nnc2ccccc21
- CC50 at 96 h [1]: 8300 nM

SMILES: N#C/C(=C\c1ccccc1)n1nnc2ccccc21
- CC50 at 96 h [1]: 4000 nM

SMILES: Cc1cc2nnn(/C(C#N)=C/c3cccc([N+](=O)[O-])c3)c2cc1C
- CC50 at 96 h [1]: 500 nM

SMILES: N#C/C(=C\c1ccccc1)n1nc2ccccc2n1
- CC50 at 96 h [1]: 12000 nM

SMILES: COc1cc([C@@H]2c3cc4c(cc3[C@@H](O[C@@H]3O[C@@H]5CO[C@@H](C)O[C@H]5[C@H](O)[C@H]3O)[C@H]3COC(=O)[C@H]23)OCO4)cc(OC)c1O [ETOPOSIDE]
- CC50 (HepG2): 700 nM
- CC50 (SK-MES-1): 300 nM
- CC50 at 96 h [1]: 90 nM
- CC50 (MCF7): 1000 nM
- CC50 (WIL2-NS): 200 nM
- CC50 (SK-MEL-28): 1200 nM
- CC50 (CCRF-SB): 100 nM

SMILES: N#C/C(=C\c1ccco1)n1nc2ccccc2n1
- CC50 at 96 h [1]: 375000 nM

SMILES: COc1ccc(/C=C(\C#N)n2nc3ccccc3n2)cc1OC
- CC50 at 96 h [1]: 360000 nM

SMILES: COc1cccc(/C=C(\C#N)n2nnc3ccccc32)c1
- CC50 at 96 h [1]: 4700 nM

SMILES: N#C/C(=C\c1ccc([N+](=O)[O-])cc1)n1nc2ccccc2n1
- CC50 at 96 h [1]: 400 nM

SMILES: N#C/C(=C\c1ccccc1I)n1nnc2ccccc21
- CC50 at 96 h [1]: 25000 nM

SMILES: N#C/C(=C\c1cccs1)n1nc2ccccc2n1
- CC50 at 96 h [1]: 132000 nM

SMILES: N#C/C(=C\c1ccc(Cl)cc1)n1nnc2ccccc21
- CC50 at 96 h [1]: 400 nM

SMILES: Sc1ncnc2nc[nH]c12 [MERCAPTOPURINE ANHYDROUS]
- CC50 (HepG2): 8000 nM
- CC50 (SK-MES-1): 58000 nM
- CC50 at 96 h [1]: 100 nM
- CC50 (MCF7): 3200 nM
- CC50 (WIL2-NS): 3000 nM
- CC50 (SK-MEL-28): 15000 nM
- CC50 (CCRF-SB): 1100 nM

SMILES: N#C/C(=C\c1ccc(C(=O)O)cc1)n1nnc2ccccc21
- CC50 at 96 h [1]: 17000 nM

SMILES: Cc1ccc(/C=C(\C#N)n2nnc3cc(Cl)c(Cl)cc32)cc1
- CC50 (HepG2): 21000 nM
- IC50 (50% proliferation-inhibition concentration) (DU-145): 17000 nM
- CC50 (SK-MES-1): 27000 nM
- IC50 (50% antiproliferative concentration) (CCRF-CEM): 2800 nM
- CC50 at 96 h [1]: 1700 nM
- Activity (K562 [3]): 15.5%
- Activity (K562 [4]): 18.5%
- CC50 (MCF7): 27000 nM
- CC50 (WIL2-NS): 7000 nM
- Activity (K562 [6]): 67%
- CC50 (SK-MEL-28): 20000 nM
- CC50 (CCRF-SB): 2800 nM

SMILES: N#C/C(=C\c1ccc(Br)cc1)n1nnc2ccccc21
- CC50 (HepG2): 2100 nM
- IC50 (50% proliferation-inhibition concentration) (DU-145): 1700 nM
- CC50 (SK-MES-1): 2400 nM
- IC50 (50% antiproliferative concentration) (CCRF-CEM): 400 nM
- CC50 at 96 h [1]: 400 nM
- Activity (K562 [3]): 22.41%
- Activity (K562 [4]): 42.25%
- CC50 (MCF7): 700 nM
- CC50 (WIL2-NS): 600 nM
- Activity (K562 [6]): 35.34%
- CC50 (SK-MEL-28): 1100 nM
- CC50 (CCRF-SB): 300 nM

SMILES: COc1ccc(/C=C(\C#N)n2nnc3cc(Cl)c(Cl)cc32)cc1
- CC50 (HepG2): > 100000 nM
- IC50 (50% proliferation-inhibition concentration) (DU-145): > 100000 nM
- CC50 (SK-MES-1): > 100000 nM
- IC50 (50% antiproliferative concentration) (CCRF-CEM): > 100000 nM
- CC50 at 96 h [1]: 14000 nM
- CC50 (MCF7): > 100000 nM
- CC50 (WIL2-NS): > 100000 nM
- CC50 (SK-MEL-28): > 100000 nM
- CC50 (CCRF-SB): > 100000 nM

SMILES: COc1ccc(/C=C(\C#N)n2nnc3ccc(C(F)(F)F)cc32)cc1
- CC50 at 96 h [1]: 200000 nM
